Only some compounds are listed: those with a hit (about 5.1% of all), similar ones and a draw of the others.
STAT3 act = activators of IL-6 induced STAT3 signaling; U3A cells, IL-6 STAT3-luciferase reporter, luminescence; 100% = signal with IL-6 EC80 alone; activation (% of control), % at 5.6 µM; 0.91% of 190,000 active; AID 871;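 active = activation above the screen-wide mean of compound activation plus 3 SD, cut at about 130% in these data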;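 note: 0% = background luminescence of wells with medium and substrate only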
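Assay system – human STAT1-deficient U3A cells with stable STAT3-luciferase reporter · Also added – IL-6 (33 ng/mL) · Schedule – compound 1 h, then IL-6 6 h at 37 °C · Technique – reporter luminescence signal · Evaluation – % activation versus median of IL-6-stimulated wells · Benchmarks – IL-6-only wells as 100% reference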
APP 5'UTR act = activates APP 5'UTR luciferase reporter | SH-SY5Y APP 5'UTR luciferase reporter, luminescence; zero percent = DMSO vehicle wells | activation, % at 2 µM | 1% of 190,000 active | AID 1276;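 active = activation above a set limit, based on mean plus 3 SD of controls, cut at about 140% in these data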
STAT1 activator = increases IFN-gamma driven STAT1 reporter signal. AID 932. 2.6% of 200,000 active. activation (% of control), % at 5.5 µM. NIH 3T3 STAT1-luciferase reporter, luminescence; 100% = IFN-gamma alone, no compound;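 active = activation above the screen-wide mean activation plus 3 SD, cut at about 130% in these data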;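 note: raw ratio to IFN-gamma control signal so 100% means no change and 0% no light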
STAT1 blocker = reduces IFN-gamma driven STAT1 reporter signal; inhibition, % at 5.5 µM; 0.35% of 200,000 active; NIH 3T3 STAT1-luciferase reporter, luminescence;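 active = inhibition above a set limit, the mean inhibition across all tested compounds plus 3 SD, cut at about 34% in these data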;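 note: 0% = IFN-gamma with DMSO and 100% = IFN-gamma with 300 µM nifuroxazide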
STAT3 blocker = inhibitors of IL-6 induced STAT3 signaling | AID 862 | inhibition, % at 5.5 µM | U3A cells, IL-6 STAT3-luciferase reporter, luminescence; host cell line lacks STAT1 | 0.89% of 190,000 active;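 active = inhibition above the mean inhibition across all screened compounds plus 3 SD, cut at about 44% in these data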;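 note: 0% = DMSO only wells and 100% = 100 µM nifuroxazide control wells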
NF-kB expr up = NF-kB expression increase, human neuronal cells. NF-kB reporter expression; hits give high values. fold change at 12.5 µM. 1.6% of 190,000 active. AID 1239; in the data active = fold change above about 3.3
STAT1 activ conf = confirmation of STAT1 signaling activators; shares compounds with STAT1 activator; NIH 3T3 STAT1-luciferase reporter, IFN-gamma potentiation, luminescence; 100% = IFN-gamma EC80 alone, no compound; activation (% of control), % at 5.7 µM; 97% of 1,200 active; AID 1262;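 active = activation above a set limit carried over from the earlier primary STAT1 screen, cut at about 140% in these data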;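 note: simple ratio to median IFN-gamma plus DMSO wells so 0% means no light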
NFkB act = counter-screen for STAT1 activators: NF-kappaB activation; shares compounds with STAT1 activator; HEK293T NF-kB luciferase reporter, TNF-alpha stimulated, luminescence; 100% = TNF-alpha with vehicle only; activation (% of control), % at 5.7 µM; 43% of 1,200 active; AID 1306;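 active = activation above the mean of solvent-only control wells plus 3 SD, set per campaign, cut at about 130% in these data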;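 note: TNF-alpha given at a submaximal dose yielding about 80% of full reporter signal; values are well signal over median control so 100% means no change and 0% no light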
STAT3 act 2 = human STAT3 activation in STAT1 activator counter-screen; AID 1316; shares compounds with STAT1 activator; U3A cells STAT3-luciferase reporter, IL-6, luminescence; cells lack STAT1; 100 = IL-6 alone, no compound effect; activation (% of control), % at 5.7 µM; 46% of 1,200 active;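 active = activation above the solvent-only control well mean plus 3 SD, set per plate batch, cut at about 110% in these data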;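 note: 0% = no luminescence and 100% = median IL-6 plus DMSO wells; higher means more STAT3 reporter activation so hits are non-selective activators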
An asterisk follows results filed as active.

`O=C(Nc1nc(-c2ccc(F)cc2)cs1)c1cnccn1` gave STAT3 act 88.5, APP 5'UTR act -1.3, STAT1 activator 95.2, STAT1 blocker 5.4, STAT3 blocker 14.0 and NF-kB expr up 1.58.
Screening N/C(=N\OC(=O)COc1ccc(Cl)cc1Br)c1ccncc1 returned STAT3 act 98.6, APP 5'UTR act 119.6, STAT1 activator 156.8*, STAT1 blocker -62.8, STAT3 blocker 6.9, NF-kB expr up 5.82*, STAT1 activ conf 198.3*, NFkB act 141.8* and STAT3 act 2 121.8*.
For Cc1ccc2cc3cc(C(=O)N4CCCCC4C)oc3nc2c1 (stereo not drawn) the results were STAT3 act 72.8, APP 5'UTR act 196.6*, STAT1 activator 165.7*, STAT1 blocker -72.2, STAT3 blocker 34.8, NF-kB expr up 3.51*, STAT1 activ conf 216.5*, NFkB act 135.6* and STAT3 act 2 105.0.
For Cc1ccc(/C=C/C(=O)c2nc3ccccc3[nH]2)cc1 the results were STAT3 act 94.7, APP 5'UTR act -2.2, STAT1 activator 110.5, STAT1 blocker -11.7, STAT3 blocker 13.8 and NF-kB expr up 1.65.
For CCOC(=O)N1CCN(C(=S)NC(=O)c2ccc(Br)cc2)CC1 the results were STAT3 act 118.4, APP 5'UTR act 28.0, STAT1 activator 96.1, STAT1 blocker 2.7, STAT3 blocker -14.0 and NF-kB expr up 0.96.
For COc1ccc(NC(=O)/C(Cl)=C(/Cl)S(=O)(=O)Cc2ccccc2)cn1 the results were STAT3 act 108.8, APP 5'UTR act -76.9, STAT1 activator 170.3*, STAT1 blocker -137.0, STAT3 blocker -9.3, NF-kB expr up 0.27, STAT1 activ conf 160.1*, NFkB act 90.2 and STAT3 act 2 116.0*.
COC(=O)c1c(-c2ccccc2)csc1NC(=O)c1ccco1 was read as STAT3 act 95.1, APP 5'UTR act 22.6, STAT1 activator 173.9*, STAT1 blocker -80.6, STAT3 blocker 8.3, NF-kB expr up 1.67, STAT1 activ conf 194.5*, NFkB act 135.5* and STAT3 act 2 104.8.
`CCOc1cc(/C=N/N=C2/NC(=O)C(CC(=O)O)S2)ccc1OCc1ccc(Cl)cc1Cl` (stereo not drawn) gave STAT3 act 109.5, APP 5'UTR act -5.5, STAT1 activator 97.4, STAT1 blocker 2.4, STAT3 blocker -4.9 and NF-kB expr up 1.07.
For Cc1nn(-c2nc3ccccc3[nH]2)c(N)c1-c1ccc(Cl)cc1 the results were STAT3 act 108.5, APP 5'UTR act 106.3, STAT1 activator 113.9, STAT1 blocker -15.5, STAT3 blocker -9.4 and NF-kB expr up 1.85.
`C=CCn1c(-c2ccc(S(=O)(=O)N3CCOCC3)cc2)csc1=Nc1ccccc1` gave STAT3 act 85.0, APP 5'UTR act 4.0, STAT1 activator 74.5, STAT1 blocker 27.9, STAT3 blocker 21.2 and NF-kB expr up 0.94.
For CCC1(C)N(O)C(C)(C)C(c2ccc(F)cc2)=[N+]1[O-] (stereo not drawn) the results were STAT3 act 96.1, APP 5'UTR act -2.1, STAT1 activator 92.7, STAT1 blocker 7.9, STAT3 blocker 8.8 and NF-kB expr up 1.37.
For Cc1cccc(N/C=C/c2onc(C)c2[N+](=O)[O-])c1 the results were STAT3 act 115.3, APP 5'UTR act 15.5, STAT1 activator 155.2*, STAT1 blocker -57.2, STAT3 blocker -18.5, NF-kB expr up 1.13, STAT1 activ conf 199.0*, NFkB act 141.2* and STAT3 act 2 106.8.

Bioassay records from PubChem BioAssay.
